Measurements as given in ChEMBL document CHEMBL4251717, “Bioactive α-Pyrone Derivatives from the Endolichenic Fungus Dothideomycetes sp. EL003334” (J Nat Prod, 2018).
Calls of active or inactive are those of the source. No cut-off for these calls is given here.

What was measured:
[1] = tested on: BV-2; test: Antiinflammatory activity in […] BV2 cells assessed as inhibition of LPS-induced NO production preincubated for 3 hrs followed by LPS stimulation measured after 24 hrs by Griess assay; type: functional, cell-based
Outline: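 BV2 cells pretreated with compound for 3 h, then LPS (1 μg/mL) for 24 h. Nitrite in conditioned medium taken as NO indicator. Supernatant mixed 1:1 with Griess reagent (0.1% N-(1-naphthyl)ethylenediamine, 1% sulfanilamide in 5% phosphoric acid), 10 min at room temperature. A540 read. Concentration from a sodium nitrite standard curve made in phenol red-free DMEM. IC50 reported.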

[2] = tested on: BV-2; test: Cytotoxicity against […] BV2 cells assessed as reduction in cell viability up to 40 uM after 24 hrs by MTT assay; type: cell-based; conditions: bv-2, 24 h
Outline: (§1)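 BV2 cells (1 × 10^5 cells/well) exposed to compound for 24 h, at concentrations up to 80 μM. MTT added to 0.5 mg/mL final for 3 h. Formazan dissolved in acidic 2-propanol and read at 540 nm. Untreated cells set as 100% viability.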

[3] = tested on: BV-2; test: Antiinflammatory activity in LPS-induced mouse BV2 cells assessed as inhibition of TNF-alpha mRNA expression level preincubated for 3 hrs followed by LPS stimulation measured after 6 hrs by qRT-PCR analysis
[4] = tested on: BV-2; test: Inhibition of COX2 protein expression level in LPS-induced […] BV2 cells preincubated for 3 hrs followed by LPS stimulation measured after 24 hrs by Western blot analysis; type: functional, cell-based
Outline: (§2)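 BV2 cells pretreated 3 h with compound, then LPS (1 μg/mL) for 24 h. Cells lysed in 20 mM Tris-HCl pH 7.4 with protease inhibitors. Protein quantified by Lowry. Equal protein run on 7.5% and 12% SDS-PAGE, transferred to nitrocellulose and probed with anti-iNOS, anti-COX-2 and anti-actin antibodies, ECL detection.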

[5] = tested on: BV-2; test: Cytotoxicity against […] BV2 cells assessed as reduction in cell viability up to 80 uM after 24 hrs by MTT assay; type: cell-based; conditions: bv-2, 24 h; outline: as §1
[6] = tested on: BV-2; test: Inhibition of iNOS protein expression level in LPS-induced […] BV2 cells preincubated for 3 hrs followed by LPS stimulation measured after 24 hrs by Western blot analysis; type: functional, cell-based; outline: as §2
[7] = tested on: BV-2; test: Antiinflammatory activity in […] BV2 cells assessed as inhibition of LPS-induced PGE2 production preincubated for 3 hrs followed by LPS stimulation measured after 24 hrs by ELISA; type: functional, cell-based
Outline: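 Pretreatment of BV2 cells with compound for 3 h, then LPS (1 μg/mL) stimulation for 24 h. PGE2 in culture medium measured by ELISA/enzyme immunoassay kit.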

[8] = tested on: BV-2; test: Antiinflammatory activity in LPS-induced […] BV2 cells assessed as inhibition of IL-6 mRNA expression level preincubated for 3 hrs followed by LPS stimulation measured after 6 hrs by qRT-PCR analysis; type: functional, cell-based
Outline: (§3)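 BV2 microglia in DMEM with 10% heat-inactivated FBS, penicillin/streptomycin and 2 mM L-glutamine, 37 °C, 5% CO2. Cells incubated with compound for 3 h, then LPS (1 μg/mL) for 6 h. Il1b, Il6 and Tnf mRNA measured by RT-qPCR with GAPDH as endogenous control. Relative expression by comparative Ct (2−ΔΔCt). Mean of three independent experiments.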

[9] = tested on: BV-2; test: Antiinflammatory activity in LPS-induced […] BV2 cells assessed as inhibition of IL-1beta mRNA expression level preincubated for 3 hrs followed by LPS stimulation measured after 6 hrs by qRT-PCR analysis; type: functional, cell-based; outline: as §3

| IC50 ([1]; Mus musculus) | Compound | inhibition [1] | Activity [2] | inhibition [3] | inhibition [4] | Activity [5] | inhibition [6] | inhibition [7] | inhibition [8] | inhibition [9] |
| --- | --- | --- | --- | --- | --- | --- | --- | --- | --- | --- |
|  | COc1cc([C@@H](O)CCCCCC[C@@H](C)O)oc(=O)c1CO | inactive |  |  |  |  |  |  |  |  |
| 15 µM | CCCCCCCC[C@H](O)c1cc(OC)c(CO)c(=O)o1 |  | Non-Toxic | Dose-dependent effect | Dose-dependent effect | Toxic | Dose-dependent effect | Dose-dependent effect | Dose-dependent effect | Dose-dependent effect |
